Columns and labels:
hTas1R2/smTas1R3 = target: T1, hTas1R2/smTas1R3 (Homo sapiens, UniProt Q8TE23); experiment: Ca2+ mobilization, mismatched receptor; assay type: cell-based, human/squirrel monkey; conditions: aspartame 10mM, neotame 1mM, sucralose 2 mM, D-tryptophan 5mM, sucrose 150mM; vs control / wild type human receptor
T1 sequence (Q8TE23 20-839): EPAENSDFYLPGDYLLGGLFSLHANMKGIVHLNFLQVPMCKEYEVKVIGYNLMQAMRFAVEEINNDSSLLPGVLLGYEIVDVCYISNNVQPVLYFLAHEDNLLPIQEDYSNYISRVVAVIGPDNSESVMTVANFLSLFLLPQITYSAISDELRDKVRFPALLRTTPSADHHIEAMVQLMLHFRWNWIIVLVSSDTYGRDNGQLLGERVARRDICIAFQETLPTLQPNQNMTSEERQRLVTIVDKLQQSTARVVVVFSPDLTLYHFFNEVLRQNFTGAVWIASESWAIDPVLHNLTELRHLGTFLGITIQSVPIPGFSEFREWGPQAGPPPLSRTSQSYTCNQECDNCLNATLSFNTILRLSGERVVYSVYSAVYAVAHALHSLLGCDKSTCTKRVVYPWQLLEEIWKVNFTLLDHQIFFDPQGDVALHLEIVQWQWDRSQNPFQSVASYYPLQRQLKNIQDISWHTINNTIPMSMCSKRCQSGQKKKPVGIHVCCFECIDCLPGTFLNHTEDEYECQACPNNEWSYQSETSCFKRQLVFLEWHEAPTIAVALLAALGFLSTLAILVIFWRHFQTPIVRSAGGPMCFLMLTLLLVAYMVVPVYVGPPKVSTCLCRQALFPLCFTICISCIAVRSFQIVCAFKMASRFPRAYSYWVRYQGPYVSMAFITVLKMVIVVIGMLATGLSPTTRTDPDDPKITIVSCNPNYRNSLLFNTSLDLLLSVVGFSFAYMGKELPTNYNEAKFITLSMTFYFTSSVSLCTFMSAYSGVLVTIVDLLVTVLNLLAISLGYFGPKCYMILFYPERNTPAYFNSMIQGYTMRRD
How it was run: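 Transfected HEK293E cells (50,000/well; 0.06 μg Tas1R plasmid and 0.06 μg Gα16-gust44 per well) were medium-changed at 20 h, then loaded after 24 h with 3 μM Fluo-4 AM in HBSS/20 mM HEPES for 1 h. Tastant added 30 s into scan; fluorescence (ex 488/em 525 nm) read every 2 s for 150 s. ΔF/F normalized to the hTas1R2/hTas1R3 sucralose response; three independent experiments; unpaired t test.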

smTas1R2/hTas1R3 = target: T2, smTas1R2/hTas1R3 (Saimiri sciureus, UniProt A3QP08); experiment: Ca2+ mobilization, mismatched receptor; assay type: cell-based, human/squirrel monkey; conditions: aspartame 10mM, neotame 1mM, sucralose 2 mM, D-tryptophan 5mM, sucrose 150mM
T2 sequence (A3QP08 20-834): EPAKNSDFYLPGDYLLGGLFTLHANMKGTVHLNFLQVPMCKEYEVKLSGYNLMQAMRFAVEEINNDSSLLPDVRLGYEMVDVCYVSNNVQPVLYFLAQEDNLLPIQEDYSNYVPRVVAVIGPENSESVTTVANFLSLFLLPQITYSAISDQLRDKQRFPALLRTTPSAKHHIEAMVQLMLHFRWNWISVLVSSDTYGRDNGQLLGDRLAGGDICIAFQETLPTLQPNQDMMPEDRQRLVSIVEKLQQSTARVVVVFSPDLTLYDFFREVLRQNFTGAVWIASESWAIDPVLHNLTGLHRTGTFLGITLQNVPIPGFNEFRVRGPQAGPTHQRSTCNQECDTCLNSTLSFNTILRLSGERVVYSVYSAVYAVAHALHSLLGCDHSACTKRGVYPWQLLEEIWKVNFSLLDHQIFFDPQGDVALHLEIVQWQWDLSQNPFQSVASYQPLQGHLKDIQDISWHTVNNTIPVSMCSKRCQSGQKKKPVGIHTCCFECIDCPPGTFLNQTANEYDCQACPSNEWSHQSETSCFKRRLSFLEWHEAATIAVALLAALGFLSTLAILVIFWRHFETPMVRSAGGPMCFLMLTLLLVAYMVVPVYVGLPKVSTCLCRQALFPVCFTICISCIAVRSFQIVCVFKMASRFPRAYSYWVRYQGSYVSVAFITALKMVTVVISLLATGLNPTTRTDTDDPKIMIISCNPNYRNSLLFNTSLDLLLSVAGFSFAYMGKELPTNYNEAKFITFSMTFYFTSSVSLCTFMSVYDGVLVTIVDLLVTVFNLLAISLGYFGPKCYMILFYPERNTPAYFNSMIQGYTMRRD
T2 sequence (Q7RTX0 21-852 partner): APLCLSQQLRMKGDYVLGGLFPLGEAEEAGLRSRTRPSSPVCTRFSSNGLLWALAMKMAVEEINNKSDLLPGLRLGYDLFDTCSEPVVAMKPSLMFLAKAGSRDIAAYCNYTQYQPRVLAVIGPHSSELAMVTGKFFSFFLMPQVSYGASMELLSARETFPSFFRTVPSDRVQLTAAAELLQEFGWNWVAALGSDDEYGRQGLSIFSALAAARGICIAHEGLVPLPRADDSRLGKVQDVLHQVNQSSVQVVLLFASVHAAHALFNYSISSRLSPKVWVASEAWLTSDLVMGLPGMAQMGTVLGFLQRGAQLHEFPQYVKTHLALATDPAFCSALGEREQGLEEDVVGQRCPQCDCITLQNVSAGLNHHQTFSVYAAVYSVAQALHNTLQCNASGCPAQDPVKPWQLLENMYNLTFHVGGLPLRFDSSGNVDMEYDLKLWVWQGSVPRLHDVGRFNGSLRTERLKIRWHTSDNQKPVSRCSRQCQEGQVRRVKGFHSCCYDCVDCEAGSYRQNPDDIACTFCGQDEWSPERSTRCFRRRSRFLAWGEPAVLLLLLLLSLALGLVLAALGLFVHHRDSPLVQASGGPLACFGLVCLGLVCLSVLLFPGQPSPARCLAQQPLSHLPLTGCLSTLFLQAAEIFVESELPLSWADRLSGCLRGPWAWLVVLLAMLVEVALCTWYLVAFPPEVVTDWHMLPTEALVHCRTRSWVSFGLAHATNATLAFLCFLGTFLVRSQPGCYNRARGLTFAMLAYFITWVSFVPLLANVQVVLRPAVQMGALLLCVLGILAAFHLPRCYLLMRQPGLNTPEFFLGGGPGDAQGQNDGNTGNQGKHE
How it was run: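 HEK293E cells grown at 37°C in Opti-MEM with 5% FBS and seeded at 50,000/well. Cells co-lipofected with Tas1R plasmids and Gα16-gust44 (0.06 μg each per well); medium changed at 20 h, assayed 24 h later. Cells loaded 1 h with Fluo-4 AM in HEPES-buffered HBSS. Tastant added at 30 s; fluorescence (ex 488/em 525 nm) read every 2 s for 150 s more. ΔF/F normalised to human receptor maximal sucralose response; mean ± SEM, three independent experiments.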

Structure (SMILES) | calcium response to sweetener (hTas1R2/smTas1R3) | calcium response to sweetener (smTas1R2/hTas1R3)
N[C@H](Cc1c[nH]c2ccccc12)C(=O)O [D-tryptophan] | reduced responses | remained intact or reduced
OC[C@H]1O[C@@](CO)(O[C@H]2O[C@H](CO)[C@@H](O)[C@H](O)[C@H]2O)[C@@H](O)[C@@H]1O [sucrose] | reduced responses | remained intact or reduced
